pIC50: −log10 of the molar value.

The target in the assay is Protein farnesyltransferase (Homo sapiens, UniProt P49354+P49356). Kind of assay: Inhibitory activity against recombinant mammalian protein Farnesyltransferase expressed in baculovirus. In outline:
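Recombinant mammalian FTase, baculovirus-expressed and purified, assayed continuously by fluorescence with dansyl-GCVLS-OH as peptide cosubstrate and the FPP analogue as isoprenoid. IC50 is taken from the decrease in activity with rising analogue concentration. Analogue concentrations were verified by phosphate analysis.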
Consider `CC(C)=CCC/C(C)=C/CC/C(=C/COP(=O)(O)OP(=O)(O)O)C(C)C`, for which the pIC50 was 7.46.

As to `CC(C)=CCC/C(C)=C/CC/C(=C/COP(=O)(O)OP(=O)(O)O)c1ccc(F)cc1`, the pIC50 is 5.00.

For the molecule `CCC/C(=C\COP(=O)(O)OP(=O)(O)O)CC/C=C(\C)CCC=C(C)C`, the negative-log IC50 (pIC50) is 6.34.

In the case of `C=C(C)/C(=C\COP(=O)(O)OP(=O)(O)O)CC/C=C(\C)CCC=C(C)C`, the pIC50 is 7.74.

Take `CC(C)=CCC/C(C)=C/CC/C(=C/COP(=O)(O)OP(=O)(O)O)CC(C)C`: the pIC50 is 6.54.

For `CCC(C)/C(=C\COP(=O)(O)OP(=O)(O)O)CC/C=C(\C)CCC=C(C)C` (stereo not drawn), the pIC50 was 6.99.

With `CC(C)=CCC/C(C)=C/CC/C(=C/COP(=O)(O)OP(=O)(O)O)CC(C)(C)C`, the pIC50 was 5.18.

On to `C=CC/C(=C\COP(=O)(O)OP(=O)(O)O)CC/C=C(\C)CCC=C(C)C`, for which the pIC50 was 6.92.

Source of the values: ChEMBL document CHEMBL1133135, “Grignard-mediated synthesis and preliminary biological evaluation of novel 3-substituted farnesyl diphosphate analogues” (Bioorg Med Chem Lett, 2000).
